GPR7 antag = GPR7 receptor antagonists, primary screen, cell-based, fluorescence, single concentration; inhibition, % at 4.4 µM; AID 1861, 2009; 290,000 compounds, 1.1% hits; GPR7-expressing cells, fluorescence antagonist assay; in the data active = inhibition above about 16%, passing the limit was not always enough;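 note: cells stimulated with the agonist NPW; 0% = agonist with vehicle and 100% = vehicle without agonist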
Target sequence (P48145 whole entry, looked up): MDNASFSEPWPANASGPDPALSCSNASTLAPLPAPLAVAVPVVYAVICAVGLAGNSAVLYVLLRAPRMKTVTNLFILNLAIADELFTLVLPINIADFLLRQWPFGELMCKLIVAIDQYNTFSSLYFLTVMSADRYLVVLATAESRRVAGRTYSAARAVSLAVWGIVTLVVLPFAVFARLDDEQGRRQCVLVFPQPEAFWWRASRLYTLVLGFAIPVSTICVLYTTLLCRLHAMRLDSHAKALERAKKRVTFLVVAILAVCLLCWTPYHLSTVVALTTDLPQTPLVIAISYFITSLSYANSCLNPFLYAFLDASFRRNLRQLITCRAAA
TRPML3 agonist = human TRPML3 channel agonists, primary screen, cell-based, HEK293 TRPML3-YFP, Fluo-8 calcium fluorescence, 3 µM. Mucolipin-3 (Homo sapiens), Q8TDD5. 100% = the carbachol control signal. activation, % at 3 µM. 220,000 compounds, 0.29% hits. AID 1448, 2008;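 active = activation above its plate's cutoff, the mean activation of the plate's test wells plus 3 SD, cut at about 12% in these data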;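 note: 0% = DMSO only wells and 100% = carbachol wells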
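Material: TRPML3-YFP stable HEK293 cells | Dosing: One concentration, 3 µM nominal, 0.3% DMSO | Timing: 125 s total fluorescence read per well | Technique: Fluo-8 calcium dye fluorescence, ex 470-495, em 515-575 nm | Measure: Percent activation from peak-to-basal fluorescence ratio, scaled between DMSO and carbachol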
zfTRPN1 agonist = zebrafish TRPN1 channel agonists, primary screen, cell-based, HEK293, calcium fluorescence; transient receptor potential cation channel N1 (TRPN1/NompC), Danio rerio; HEK293 zebrafish TRPN1-YFP, Fluo-8 calcium fluorescence; 100% = response to 87 µM carbachol; activation, % at 3 µM; 220,000 compounds, 0.18% hits; AID 1424, 2008;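 active = activation above its plate's cutoff, the mean activation of test wells on that plate plus 3 SD, cut at about 19% in these data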;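 note: 0% = DMSO alone and 100% = 87 µM carbachol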
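Material: zebrafish TRPN1-YFP in HEK293 cells; Doses: single test compound dose, 3 µM nominal, 0.3% DMSO; Timing: dye loading 1 h at 37 °C, then 30 min room temperature; Technique: intracellular calcium fluorescence with Fluo-8; Benchmarks: high carbachol 87 µM, low DMSO alone.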
OX1R antag-1 = OX1R (HCRTR1) antagonists, primary screen, fluorescence, CHO/OX1R cells, Fluo-8 calcium, orexin A; Orexin/Hypocretin receptor type 1 (Homo sapiens), O43613; Fluo-8 calcium fluorescence; inhibition, % at 5 µM; 330,000 compounds, 0.43% hits;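 active = inhibition above its plate's threshold, mean inhibition of all tested compounds on the plate plus 3 SD, cut at about 37% in these data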;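 note: 0% = orexin A challenge wells and 100% = SB-334867-A antagonist wells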
OX1R antag-2 = antagonists of human orexin 1 receptor (OX1R); Orexin/Hypocretin receptor type 1 (Homo sapiens), O43613; OX1R-expressing cells, FRET antagonist read-out; inhibition, % at 6.6 µM; 330,000 compounds, 1.8% hits; in the data active = inhibition mostly above about 38%, no sharp cut-off; inactive = mostly below about 40%;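 note: 0% = agonist challenge alone and 100% = reference antagonist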
CHO parental Ca = ATP-evoked calcium signal inhibitors, parental CHO, primary screen, counter-screen for OX1R antagonist project, cell-based, fluorescence, Fluo-8 calcium dye | inhibition, % at 5.6 µM | 330,000 compounds, 0.63% hits | parental CHO-K1, ATP-induced calcium, Fluo-8 fluorescence;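 active = inhibition above that plate's mean sample inhibition plus 3 SD, cut at about 26% in these data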;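 note: 0% = ATP-challenged DMSO wells and 100% = DMSO wells without ATP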
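Material: parental CHO cells / Compound: single nominal dose of 5.6 µM per compound / Signal: Fluo-8 fluorescence / Replicates: singlicate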
GPR7 antag conf = GPR7 receptor antagonists, confirmation, cell-based, fluorescence, single concentration; shares compounds with GPR7 antag; inhibition, % at 4.4 µM; 2,400 compounds, 52% hits; GPR7-expressing cells, calcium fluorescence antagonist mode; AID 1952, 2009; in the data active = inhibition above about 24%;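 note: stimulated with the GPR7 agonist NPW; 0% = agonist plus vehicle and 100% = vehicle alone without agonist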
MCHR1 antagonist = MCHR1 antagonists in cells, counter-screen for GPR7 antagonist project, cell-based, fluorescence, human | shares compounds with GPR7 antag | MCHR1-expressing cells, fluorescence antagonist assay | inhibition, % at 4.4 µM | 2,400 compounds, 62% hits; in the data active = inhibition above about 22%;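 note: 0% = vehicle with agonist and 100% = vehicle without agonist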
Active calls of the source: *; nt = no result given. Sampled rows, rich in hits. Any-hit rate of the full collection: about 3.2%.

SMILES	GPR7 antag	TRPML3 agonist	zfTRPN1 agonist	OX1R antag-1	OX1R antag-2	CHO parental Ca	GPR7 antag conf	MCHR1 antagonist
CCc1ccc(C2CC(c3ccccc3Cl)Nc3nc(N)nn32)cc1 (stereo unspecified)	30*	3	15	-3	10	-9	42*	19
O=C(O)COc1ccccc1/C=N/NC(=O)c1cccc(S(=O)(=O)N2CCOCC2)c1	-1	1	1	6	11	-9	nt	nt
COC(CNC(=O)Cn1nc(Cc2ccncc2)c2ccccc2c1=O)OC	0	nt	nt	-3	5	-2	nt	nt
COc1cc(C(=O)NCc2nnc(SCC(=O)N3CCc4ccccc43)o2)cc(OC)c1OC	30*	0	-1	-1	13	-6	0	-15
O=C(NC1CCCCC1)C(c1ccc(F)cc1)N(Cc1ccco1)C(=O)c1ccccn1 (stereo unspecified)	26*	1	-1	-21	15	-11	6	12
Cc1ccc(C2CC(C(F)F)n3ncc(C(=O)Nc4c(C)nn(Cc5c(F)cccc5Cl)c4C)c3N2)cc1 (stereo unspecified)	24*	1	1	0	9	18	56*	27*
COc1ccc(CCNC(=O)COc2cc(C)cc3oc(=O)cc(C)c23)cc1	26*	nt	nt	-12	-2	-2	5	19
Cc1ccccc1Oc1ncnc2oc(-c3ccccc3)cc12	29*	0	0	-33	22	-33	31*	17
Cc1oc(-c2ccccc2F)nc1CS(=O)(=O)CC(=O)NCc1ccccc1Cl	4	nt	nt	-23	13	-12	nt	nt
COc1ccc(-n2c3c(cc(C(=O)NCC(=O)c4ccccc4)c2=O)C(=O)CC(C)(C)C3)cc1	-1	nt	nt	-12	14	-8	nt	nt
O=C(Nc1ccc(S(=O)(=O)N2CCCC2)cc1)c1ccc(CN2CCc3ccccc3C2)cc1	28*	4	12	49*	27	38*	47*	63*
Cc1ccccc1C(=O)Nc1ccc2nc3n(c(=O)c2c1)CCCC3	-12	nt	nt	-41	6	-21	nt	nt
CCN1CCN(C(c2ccccc2OC)c2nnnn2C2CCCCC2)CC1 (stereo unspecified)	30*	0	-1	-23	16	-25	7	8
C[C@@]12C(=O)N(CC3CCCO3)CC(=O)N1[C@H]1c3ccccc3OC[C@@H]1[C@@H]2c1ccccc1 (stereo partly specified)	nt	nt	nt	-13	6	-11	nt	nt
C=CCN(C(=O)CNC(=O)c1cccs1)C(C(=O)NC(C)(C)C)c1ccccc1 (stereo unspecified)	-4	0	1	-25	14	-11	nt	nt
COc1cc(C2C(Oc3ccccc3C)C(=O)N2Cc2ccc(F)cc2)cc(OC)c1OC (stereo unspecified)	23*	0	-1	-21	39	-26	16	23*
Cc1ccc(NCc2nnc(SCC(=O)OC3CCCCC3)o2)c(C)c1	28*	0	-1	-14	9	4	23	23*
CC1CCN(CCOCCOc2ccc(Br)cc2Cl)CC1	29*	0	0	-20	19	-15	32*	37*
COc1cc(/C=N/NC(=O)CSCc2ccc([N+](=O)[O-])cc2)cc(OC)c1OC	22*	0	0	-20	26	-16	26*	23*
CN(CC(=O)Nc1cccc(F)c1)C(=O)CSc1nc2ccccc2s1	nt	nt	nt	-26	24	-15	nt	nt
CCN1C(=O)c2ccc(-c3nc4ccccc4c(=O)o3)cc2C1=O	-17	0	0	-5	13	4	nt	nt
NC(=O)NC(CC(=O)Nc1cccnc1)c1cccc(Br)c1 (stereo unspecified)	2	nt	nt	0	22	-12	nt	nt
O=C(CN1C(=O)c2cccnc2Oc2ccc(Cl)cc21)NCCC1=CCCCC1	8	nt	nt	-18	22	-21	nt	nt
O=C(CCN1C(=O)/C(=C/c2ccccc2)SC1=S)NC1CCS(=O)(=O)C1 (stereo unspecified)	-17	nt	nt	-24	24	-9	nt	nt
CCOC(=O)c1c(-c2ccco2)csc1NC(=O)COC(=O)c1cnccn1	nt	nt	nt	3	11	2	nt	nt
SMILES	GPR7 antag	TRPML3 agonist	zfTRPN1 agonist	OX1R antag-1	OX1R antag-2	CHO parental Ca	GPR7 antag conf	MCHR1 antagonist
COc1ccccc1NS(=O)(=O)c1cc(NC(=O)c2ccc3c(c2)OCCO3)ccc1C	27*	1	3	-9	14	-14	2	63*
CS(=O)(=O)c1ccc2nc(NC(=O)Nc3ccccc3F)sc2c1	59*	nt	nt	-10	23	-8	36*	16
Cc1ccc2nc(C)c(CN3CCN(c4ccc([N+](=O)[O-])cc4Cl)CC3)n2c1	23*	nt	nt	0	22	34	52*	52*
Fc1ccc(Cn2nnnc2C(c2ccc(Cl)cc2)N2CCSCC2)cc1 (stereo unspecified)	34*	1	1	-23	14	2	40*	27*
CCC(C)(C(=O)NC1CCCCC1)N(Cc1ccco1)C(=O)Cc1cccs1 (stereo unspecified)	40*	0	-2	-15	20	-19	50*	27*
CCOc1cc(/C=N/Nc2nnc(C)n2N)ccc1OC(C)=O	-4	nt	nt	nt	nt	nt	nt	nt
CSc1nc2ccccc2n1CC(=O)Nc1cc(C(F)(F)F)ccc1N1CCOCC1	36*	0	-1	-29	6	-11	38*	26*
O=C(OCC(=O)N1CCOCC1)c1ccccc1OCc1ccc(Cl)cc1	nt	nt	nt	-31	11	-12	nt	nt
CS/C(=C\[N+](=O)[O-])Nc1ccc(F)cc1	23*	0	0	-7	31	-8	-12	5
Cn1c(=O)c2c(nc(CN3CCc4ccccc4C3)n2Cc2cccc(Cl)c2)n(C)c1=O	24*	0	-2	-7	35	-22	20	13
O=P(Cc1cc(Br)cc(Br)c1OCCO)(c1ccccc1)c1ccccc1	33*	0	-1	-4	42	-35	39*	20
